Converted amounts (≈) assume the structure as drawn. The source made the active and inactive calls. The calls are words filed in the database; no cut-off is given here.
What was measured:
[1] = test system: Staphylococcus epidermidis; assay: Antibacterial activity against Staphylococcus epidermidis at 1 mg/ml after 24 hrs by agar dilution method; type: functional, organism-based
Outline: (§1)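 Agar well diffusion: overnight (16–18 h, 37 °C) cultures set to 0.5 McFarland and mixed into Mueller–Hinton agar. Compound stock 1 mg/mL in DMSO loaded into 6 mm wells, with DMSO as control and levofloxacin as reference. Plates incubated 37 °C for 24 h. Read-out is the diameter of the growth-inhibition zone around each well.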

Staphylococcus = assay: Antibacterial activity against Staphylococcus albus at 1 mg/ml after 24 hrs by agar dilution method; type: functional, organism-based
Bacillus cereus = assay: Antibacterial activity against Bacillus cereus at 1 mg/ml after 24 hrs by agar dilution method; type: functional, organism-based
Pseudomonas aeruginosa = assay: Antibacterial activity against Pseudomonas aeruginosa at 1 mg/ml after 24 hrs by agar dilution method; type: functional, organism-based; outline: as §1
Escherichia coli = assay: Antibacterial activity against Escherichia coli at 1 mg/ml after 24 hrs by agar dilution method; type: functional, organism-based
Tyrosinase = target: T1, Tyrosinase (Agaricus bisporus, UniProt O42713); assay: Inhibition of mushroom tyrosinase
T1 sequence (O42713 whole entry): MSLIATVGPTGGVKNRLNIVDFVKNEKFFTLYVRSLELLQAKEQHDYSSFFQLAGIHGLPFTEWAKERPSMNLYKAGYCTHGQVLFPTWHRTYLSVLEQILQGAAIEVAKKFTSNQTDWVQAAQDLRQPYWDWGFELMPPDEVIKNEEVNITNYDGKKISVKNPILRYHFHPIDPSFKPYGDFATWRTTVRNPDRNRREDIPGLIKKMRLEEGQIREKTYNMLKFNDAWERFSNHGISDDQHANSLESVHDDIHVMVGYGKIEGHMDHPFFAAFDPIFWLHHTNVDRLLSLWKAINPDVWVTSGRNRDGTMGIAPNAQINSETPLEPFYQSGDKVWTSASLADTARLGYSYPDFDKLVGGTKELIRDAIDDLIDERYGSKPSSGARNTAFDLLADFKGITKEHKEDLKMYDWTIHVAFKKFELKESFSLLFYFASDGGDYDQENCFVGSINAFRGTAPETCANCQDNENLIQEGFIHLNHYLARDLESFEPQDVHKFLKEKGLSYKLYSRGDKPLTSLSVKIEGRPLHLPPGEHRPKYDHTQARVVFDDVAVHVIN
Outline: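 Mushroom tyrosinase diphenolase assay: 1 mL reaction with 0.5 mM L-DOPA in 50 mM sodium phosphate buffer, pH 6.8, enzyme final 0.5 mg/mL, 25 °C. Compounds dissolved in DMSO (2.0% final); DMSO-only controls run. Dopachrome formation followed at 475 nm for 1 min. IC50 interpolated from dose–response curves; means of three experiments.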

[2] = target: T2, Tyrosinase (Agaricus bisporus) (UniProt O42713); assay: Inhibition of mushroom tyrosinase at 200 uM
T2 sequence (whole entry): T1 sequence (O42713 whole entry)
Outline: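 Single-concentration check in the mushroom tyrosinase diphenolase assay. Conditions: 0.5 mM L-DOPA, 50 mM phosphate buffer pH 6.8, enzyme 0.5 mg/mL, 25 °C, 2.0% DMSO final with DMSO controls. Activity read as dopachrome absorbance at 475 nm over 1 min.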

Staphylococcus aureus = assay: Antibacterial activity against Staphylococcus aureus after 24 hrs by agar dilution method; type: functional
Outline: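 MIC by agar dilution on Mueller–Hinton agar containing twofold serial dilutions from a 1 mg/mL DMSO stock. Final levels 50, 25, 12.5, 6.25, 3.1, 1.5, 0.8, 0.4 and 0.2. Inoculum was 16–18 h cultures at 0.5 McFarland; plates incubated 37 °C for 24 h. MIC is the lowest concentration preventing visible growth; levofloxacin was the reference.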

| Structure (SMILES) | Activity [1] | Activity (Staphylococcus) | Activity (Bacillus cereus) | Activity (Pseudomonas aeruginosa) | Activity (Escherichia coli) | IC50 (Tyrosinase) [µM] | inhibition [2] | MIC (Staphylococcus aureus) [µg/mL] |
| --- | --- | --- | --- | --- | --- | --- | --- | --- |
| O=C1NC(=S)NC(=O)C1=Cc1ccc(OCCO)cc1 | inactive | inactive | inactive | inactive | inactive | > 200 | 16.5% | > 25 |
| COCCOCCOc1ccc(C=C2C(=O)NC(=S)NC2=O)cc1 | inactive | inactive | inactive | inactive | inactive | 34.2 | 100% | > 12.5 |
| O=C1NC(=S)NC(=O)C1=Cc1ccc(O)cc1 | inactive | inactive | inactive | inactive | inactive | 14.5 | 100% | 3.1 (≈ 12.5 µM) |
| COCCOc1ccc(CC2C(=O)NC(=S)NC2=O)cc1 | inactive | inactive | inactive | inactive | inactive | 113 | 100% | > 12.5 |
| O=C1NC(=O)C(Cc2ccc(OCCO)cc2)C(=O)N1 | inactive | inactive | inactive | inactive | inactive | > 200 | 5.27% | > 12.5 |
| COc1ccc(/C=C/C(=O)O)cc1 | – | – | – | – | – | – | 46.6% | – |
| O=C1NC(=O)C(=Cc2ccc(OCCO)cc2)C(=O)N1 | inactive | inactive | inactive | inactive | inactive | > 200 | 22.4% | > 25 |
| COCCOCCOc1ccc(CC2C(=O)NC(=S)NC2=O)cc1 | inactive | inactive | inactive | inactive | inactive | 132 | 97.5% | > 12.5 |
| COCCOCCOc1ccc(CC2C(=O)NC(=O)NC2=O)cc1 | inactive | inactive | inactive | inactive | inactive | > 200 | 14.3% | > 12.5 |
| CCCCOCCOc1ccc(CC2C(=O)NC(=O)NC2=O)cc1 | inactive | inactive | inactive | inactive | inactive | > 200 | inactive | > 12.5 |
| COCCCCOc1ccc(C=C2C(=O)NC(=S)NC2=O)cc1 | inactive | inactive | inactive | inactive | inactive | 77.8 | 100% | > 25 |
| O=C1CC(=O)NC(=O)N1 [BARBITURIC ACID] | – | – | – | – | – | > 200 | 5.95% | – |
| O=C1NC(=S)NC(=O)C1Cc1ccc(O)cc1 | inactive | inactive | inactive | inactive | inactive | 70 | 100% | > 25 |
| COCCOc1ccc(CC2C(=O)NC(=O)NC2=O)cc1 | inactive | inactive | inactive | inactive | inactive | > 200 | 23.1% | > 12.5 |
| O=Cc1ccc(O)cc1 [4-HYDROXYBENZALDEHYDE] | – | – | – | – | – | 1220 | 16.4% | – |
| CCCCOCCOc1ccc(C=C2C(=O)NC(=S)NC2=O)cc1 | inactive | inactive | inactive | inactive | inactive | 107 | 85.9% | 3.1 (≈ 8.9 µM) |
| COCCCCOc1ccc(C=C2C(=O)NC(=O)NC2=O)cc1 | inactive | inactive | inactive | inactive | inactive | > 200 | 12.2% | > 25 |
| O=C1NC(=O)C(Cc2ccc(O)cc2)C(=O)N1 | inactive | inactive | inactive | inactive | inactive | > 200 | 47.5% | > 12.5 |
| O=C1CC(=O)NC(=S)N1 [THIOBARBITURIC] | – | – | – | – | – | > 200 | 8.21% | – |
| COCCOc1ccc(C=C2C(=O)NC(=S)NC2=O)cc1 | inactive | inactive | inactive | inactive | inactive | 28.4 | 100% | > 12.5 |
| O=C1NC(=S)NC(=O)C1Cc1ccc(OCCO)cc1 | inactive | inactive | inactive | inactive | inactive | 156 | 95.9% | > 25 |
| COCCCCOc1ccc(CC2C(=O)NC(=O)NC2=O)cc1 | inactive | inactive | inactive | inactive | inactive | > 200 | 1.15% | > 12.5 |
| C[C@H]1COc2c(N3CCN(C)CC3)c(F)cc3c(=O)c(C(=O)O)cn1c23.C[C@H]1COc2c(N3CCN(C)CC3)c(F)cc3c(=O)c(C(=O)O)cn1c23.O [LEVOFLOXACIN] | – | – | – | – | – | – | – | 0.4 |
| O=C1NC(=O)C(=Cc2ccc(O)cc2)C(=O)N1 | inactive | inactive | inactive | inactive | inactive | 14 | 100% | > 25 |
| COCCCCOc1ccc(CC2C(=O)NC(=S)NC2=O)cc1 | inactive | inactive | inactive | inactive | inactive | > 200 | 9.85% | > 12.5 |
| COCCOc1ccc(C=C2C(=O)NC(=O)NC2=O)cc1 | inactive | inactive | inactive | inactive | inactive | 75.4 | 100% | > 25 |
| CCCCOCCOc1ccc(C=C2C(=O)NC(=O)NC2=O)cc1 | inactive | inactive | inactive | inactive | inactive | 45.4 | 100% | > 25 |
| CCCCOCCOc1ccc(CC2C(=O)NC(=S)NC2=O)cc1 | inactive | inactive | inactive | inactive | inactive | 179 | 78.7% | 6.25 (≈ 17.8 µM) |
| COCCOCCOc1ccc(C=C2C(=O)NC(=O)NC2=O)cc1 | inactive | inactive | inactive | inactive | inactive | 137 | 88.7% | > 25 |

Source: ChEMBL document CHEMBL1154106, “Inhibitory effects of 5-benzylidene barbiturate derivatives on mushroom tyrosinase and their antibacterial activities” (Eur J Med Chem, 2009)
